Results published in ChEMBL document CHEMBL2040758, “Synthesis and antitumor activity of novel quinazoline derivatives containing thiosemicarbazide moiety” (Eur J Med Chem, 2012).

Tests used:
Format in all cases: functional, cell-based
[1] = tested on: MGC-803; test: Cytotoxicity against human MGC803 cells after 72 hrs by MTT assay; conditions: MGC-803, 72 h
Method in brief: (§1)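 Log-phase cells: KB, CNE2, MGC-803 and GLC-82 grown in RPMI 1640 + 10% fetal calf serum; MCF-7 in DMEM + 10% fetal calf serum. Seeded at 1.5×10⁴ cells/mL (KB), 2.0×10⁴ (CNE2, MGC-803, GLC-82) or 2.5×10⁴ (MCF-7), 37 °C, 5% CO₂, 24 h. Compound exposure 72 h, 37 °C. MTT (5 mg/mL saline stock) 3 h. A570, reference 655 nm. IC₅₀ versus untreated control, ≥3 experiments.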

[2] = tested on: KB; test: Cytotoxicity against human KB cells after 72 hrs by MTT assay; method in brief: as §1
[3] = tested on: MCF7; test: Cytotoxicity against human MCF7 cells after 72 hrs by MTT assay; conditions: MCF7, 72 h; method in brief: as §1
[4] = Cytotoxicity against human GLC82 cells after 72 hrs by MTT assay; conditions: GLC82, 72 h; method in brief: as §1
[5] = Cytotoxicity against human CNE2 cells after 72 hrs by MTT assay; conditions: CNE-2, 72 h; method in brief: as §1

SMILES	IC50 [1]	IC50 [2]	IC50 [3]	IC50 [4]	IC50 [5]
COc1cc2ncnc(NNC(=S)NC(=O)c3ccc(Cl)cc3)c2cc1OC	3.71 µM	4.59 µM	8.94 µM	9.62 µM	7.53 µM
COc1cc2ncnc(NNC(=S)NC(=O)c3ccccc3OC)c2cc1OC	1.59 µM	3.85 µM	8.8 µM	16 µM	8.41 µM
COc1cc2ncnc(NNC(=S)NC(=O)c3ccccc3C)c2cc1OC	11.1 µM	11.4 µM	19.3 µM	21.5 µM	10.5 µM
COc1cc2ncnc(NNC(=S)NC(=O)c3ccc(C)cc3)c2cc1OC	19.7 µM	24.2 µM	22.3 µM	29.9 µM	33.3 µM
O=C(NC(=S)NNc1ncnc2ccccc12)c1ccccc1	6.99 µM	2.33 µM	5.96 µM	8.37 µM	1.49 µM
O=C(NC(=S)NNc1ncnc2ccccc12)c1ccccc1Cl	9.14 µM	7.71 µM	10.5 µM	10.8 µM	6.09 µM
O=C(NC(=S)NNc1ncnc2ccccc12)c1cccc(Cl)c1	4.54 µM	4.74 µM	3.54 µM	3.24 µM	2.92 µM
O=C(NC(=S)NNc1ncnc2ccccc12)c1ccc(Cl)cc1	1.86 µM	3.94 µM	5.96 µM	6.68 µM	1.53 µM
O=C(NC(=S)NNc1ncnc2ccccc12)c1ccccc1F	5.01 µM	2.51 µM	5.02 µM	6.46 µM	4.61 µM
O=C(NC(=S)NNc1ncnc2ccccc12)c1ccc(F)cc1	3.6 µM	1.87 µM	4.59 µM	6.07 µM	2.84 µM
O=C(NC(=S)NNc1ncnc2ccccc12)c1ccc(C(F)(F)F)cc1	10.6 µM	7.92 µM	8.05 µM	12.2 µM	22.5 µM
COc1ccccc1C(=O)NC(=S)NNc1ncnc2ccccc12	14.3 µM	> 50 µM	8.7 µM	9.5 µM	15.7 µM
Cc1ccccc1C(=O)NC(=S)NNc1ncnc2ccccc12	4.24 µM	2.77 µM	16.5 µM	13.2 µM	5.46 µM
Cc1ccc(C(=O)NC(=S)NNc2ncnc3ccccc23)cc1	3.76 µM	10.1 µM	7.82 µM	11.2 µM	17.2 µM
COc1cc2ncnc(NNC(=S)NC(=O)c3ccccc3)c2cc1OC	3.05 µM	3.77 µM	6.99 µM	6.55 µM	8.18 µM
COc1cc2ncnc(NNC(=S)NC(=O)c3ccccc3Cl)c2cc1OC	6.44 µM	3.56 µM	23.1 µM	10 µM	9.67 µM
COc1cc2ncnc(NNC(=S)NC(=O)c3cccc(Cl)c3)c2cc1OC	4.06 µM	4.83 µM	11.5 µM	8.37 µM	7.46 µM
COc1cc2ncnc(NNC(=S)NC(=O)c3ccccc3F)c2cc1OC	2.39 µM	4.07 µM	8.5 µM	8.64 µM	12.7 µM
COc1cc2ncnc(NNC(=S)NC(=O)c3ccc(F)cc3)c2cc1OC	8.3 µM	4.53 µM	25.8 µM	15.3 µM	16.1 µM
COc1cc2ncnc(NNC(=S)NC(=O)c3ccc(C(F)(F)F)cc3)c2cc1OC	9.28 µM	8.84 µM	16.8 µM	16.5 µM	16.5 µM
O=c1[nH]cc(F)c(=O)[nH]1 [FLUOROURACIL]	18.5 µM	8.28 µM	14.2 µM	17.4 µM	15.1 µM
